From ChEMBL document CHEMBL2412970, “Synthesis and anticancer activity of 2,4-disubstituted furo[3,2-b]indole derivatives” (Eur J Med Chem, 2013)
The source made the active and inactive calls. No cut-off for these calls is given here.

Experiments:
A498 [1] = assay: Induction of apoptosis in human A498 cells assessed as late apoptotic cells at 0.5 uM after 12 hrs by AnnexinV/FITC-propidium iodide staining-based flow cytometry (reference value: 9.6%); format: functional
Method in brief: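 Flow cytometry with annexin V-FITC/PI double labeling of A498 cells treated for 12, 24, 36 or 48 h; untreated cells served as the 0 h control. Stained in binding buffer for 15 min at room temperature in the dark, with more binding buffer added just before analysis. Annexin V+/PI− (Q4) counted as early apoptotic and annexin V+/PI+ (Q2) as late apoptotic.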

A498 [2] = assay: Cytotoxicity against human A498 cells assessed as reduction in cell viability at 0.5 uM after 48 hrs by MTT assay relative to control; format: functional
A498 [3] = assay: Cytotoxicity against human A498 cells assessed as reduction in cell viability at 0.1 uM after 48 hrs by MTT assay relative to control; format: functional
Hs-578T = assay: Cytotoxicity against human Hs578T cells after 48 hrs by sulforhodamine B assay; format: functional
DU-145 = assay: Cytotoxicity against human DU145 cells after 48 hrs by sulforhodamine B assay; format: functional; conditions: DU-145, 48 h
CAKI-1 = assay: Cytotoxicity against human Caki1 cells after 48 hrs by sulforhodamine B assay; format: functional; conditions: CAKI-1, 48 h
ACHN = assay: Cytotoxicity against human ACHN cells after 48 hrs by sulforhodamine B assay; format: functional
NCI/ADR-RES = assay: Cytotoxicity against human NCI/ADR-RES cells after 48 hrs by sulforhodamine B assay; format: functional
OVCAR-8 = assay: Cytotoxicity against human OVCAR8 cells after 48 hrs by sulforhodamine B assay; format: functional; conditions: OVCAR-8, 48 h
IGROV-1 = assay: Cytotoxicity against human IGROV1 cells after 48 hrs by sulforhodamine B assay; format: functional; conditions: IGROV-1, 48 h
UACC-62 = assay: Cytotoxicity against human UACC62 cells after 48 hrs by sulforhodamine B assay; format: functional; conditions: UACC-62, 48 h
SNB-75 = assay: Cytotoxicity against human SNB75 cells after 48 hrs by sulforhodamine B assay; format: functional; conditions: SNB-75, 48 h
SF-268 = assay: Cytotoxicity against human SF268 cells after 48 hrs by sulforhodamine B assay; format: functional; conditions: SF-268, 48 h
SW-620 = assay: Cytotoxicity against human SW620 cells after 48 hrs by sulforhodamine B assay; format: functional; conditions: SW-620, 48 h
NCI-H460 = assay: Cytotoxicity against human NCI-H460 cells after 48 hrs by sulforhodamine B assay; format: functional; conditions: NCI-H460, 48 h
A498 [4] = assay: Cell cycle arrest in human A498 cells assessed as accumulation at G2/M phase at 0.5 uM after 36 hrs by propidium iodide staining-based flow cytometry (reference value: 5.39 +/- 0.01%); format: functional
A498 [5] = assay: Cell cycle arrest in human A498 cells assessed as accumulation at G0/G1 phase at 0.5 uM after 36 hrs by propidium iodide staining-based flow cytometry (reference value: 78.70 +/- 0.02%); format: functional
A498 [6] = assay: Cell cycle arrest in human A498 cells assessed as accumulation at G0/G1 phase at 0.5 uM after 24 hrs by propidium iodide staining-based flow cytometry (reference value: 78.70 +/- 0.02%); format: functional
A498 [7] = assay: Cell cycle arrest in human A498 cells assessed as accumulation at sub-G1 phase at 0.5 uM after 48 hrs by propidium iodide staining-based flow cytometry (reference value: 0.10 +/- 0.07%); format: functional
A498 [8] = assay: Induction of apoptosis in human A498 cells assessed as reduction in mitochondrial membrane potential at 0.5 uM after 12 to 48 hrs by JC-1 staining-based flow cytometry; format: functional, cell-based
Method in brief: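 A498 cells at 1 × 10⁶ cells/mL, untreated or treated for 12–48 h, were stained with JC-1 working solution for 10–15 min and analysed by flow cytometry. High-potential cells show intense red JC-1 aggregate fluorescence; loss of potential is scored as the population with reduced red fluorescence.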

A498 [9] = assay: Induction of apoptosis in human A498 cells assessed as caspase-3 activation at 0.5 uM after 24 hrs by Western blotting analysis; format: functional, cell-based
Method in brief: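 A498 cells exposed for 6, 12, 24, 36 or 48 h, then washed in PBS and lysed. Lysates were held on ice for 30 min and spun at 12 000g for 20 min. Supernatant protein was measured by Bradford assay, run on 10% SDS-PAGE and transferred to nitrocellulose. Blots were probed for AIF, Endo G, Apaf-1, cytochrome c, caspase 9 and caspase 3, with β-actin as loading control; n = 3 independent experiments.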

[10] = read-out: pLC50 (the source's name) (converted)

Q: What does the source list for `OCc1ccc(Cn2c3ccccc3c3oc(CO)cc32)o1`?
A: Activity (A498 [1]): 10%; Activity (A498 [2]): 37.5%; Activity (A498 [3]): 82.8%; GI50 (Hs-578T): > 100 µM; CC50 (Hs-578T; [10]): > 100 µM; TGI (Hs-578T; read-out: pTGI): > 100 µM; GI50 (DU-145): > 100 µM; CC50 (DU-145; [10]): > 100 µM; TGI (DU-145; read-out: pTGI): > 100 µM; GI50 (CAKI-1): 51.3 µM; CC50 (CAKI-1; [10]): > 100 µM; TGI (CAKI-1; read-out: pTGI): > 100 µM; GI50 (ACHN): 79.4 µM; CC50 (ACHN; [10]): > 100 µM; TGI (ACHN; read-out: pTGI): > 100 µM; GI50 (NCI/ADR-RES): > 100 µM; CC50 (NCI/ADR-RES; [10]): > 100 µM; TGI (NCI/ADR-RES; read-out: pTGI): > 100 µM; GI50 (OVCAR-8): > 100 µM; CC50 (OVCAR-8; [10]): > 100 µM; TGI (OVCAR-8; read-out: pTGI): > 100 µM; GI50 (IGROV-1): 4.68 µM; CC50 (IGROV-1; [10]): > 100 µM; TGI (IGROV-1; read-out: pTGI): > 100 µM; GI50 (UACC-62): 3.24 µM; CC50 (UACC-62; [10]): > 100 µM; TGI (UACC-62; read-out: pTGI): > 100 µM; GI50 (SNB-75): 46.8 µM; CC50 (SNB-75; [10]): > 100 µM; TGI (SNB-75; read-out: pTGI): > 100 µM; GI50 (SF-268): 97.7 µM; CC50 (SF-268; [10]): > 100 µM; TGI (SF-268; read-out: pTGI): > 100 µM; GI50 (SW-620): > 100 µM; CC50 (SW-620; [10]): > 100 µM; TGI (SW-620; read-out: pTGI): > 100 µM; GI50 (NCI-H460): > 100 µM; CC50 (NCI-H460; [10]): > 100 µM; TGI (NCI-H460; read-out: pTGI): > 100 µM; Activity (A498 [4]): 15.98%; Activity (A498 [5]): 69.69%; Activity (A498 [6]): 72.65%; Activity (A498 [7]): 12.76%; Activity (A498 [8]): Active; Activity (A498 [9]): Active
